What was measured:
human MCM•cob(II)alamin [1] = molecular target: T1, human MCM•cob(II)alamin (Homo sapiens, UniProt P22033); test: Metabolite binding to MCM•cob
T1 sequence (P22033 33-750): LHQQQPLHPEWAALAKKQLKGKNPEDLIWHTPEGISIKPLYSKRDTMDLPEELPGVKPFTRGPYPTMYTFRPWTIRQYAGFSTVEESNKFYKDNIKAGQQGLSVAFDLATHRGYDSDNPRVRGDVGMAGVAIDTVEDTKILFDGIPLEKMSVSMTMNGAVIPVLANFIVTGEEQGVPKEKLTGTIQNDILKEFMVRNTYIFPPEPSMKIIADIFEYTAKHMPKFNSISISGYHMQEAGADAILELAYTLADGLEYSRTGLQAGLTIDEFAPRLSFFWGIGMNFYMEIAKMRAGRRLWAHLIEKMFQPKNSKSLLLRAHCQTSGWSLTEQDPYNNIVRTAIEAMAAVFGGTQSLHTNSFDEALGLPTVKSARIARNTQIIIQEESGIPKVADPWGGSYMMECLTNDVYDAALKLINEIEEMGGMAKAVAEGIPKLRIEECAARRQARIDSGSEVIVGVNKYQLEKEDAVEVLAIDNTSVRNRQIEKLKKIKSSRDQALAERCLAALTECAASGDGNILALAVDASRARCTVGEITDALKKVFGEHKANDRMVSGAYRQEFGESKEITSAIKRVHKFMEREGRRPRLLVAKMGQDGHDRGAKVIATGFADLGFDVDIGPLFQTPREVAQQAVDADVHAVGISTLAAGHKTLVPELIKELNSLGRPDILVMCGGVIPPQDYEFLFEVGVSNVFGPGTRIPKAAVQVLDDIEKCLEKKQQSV
Summary of the method: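 Cob(II)alamin was made by photolysis of 1.2 mM AdoCbl (stock) in anaerobic water and quantified with ε474 9.2 cm⁻¹ mM⁻¹. Work was done in an anaerobic chamber (<0.2 ppm O₂) with 40 µM cob(II)alamin and 20 µM MCM dimer in Buffer A at 20 °C. For the screen, metabolites were added at 5 mM and spectra recorded after 15 min. For Kd, metabolite was titrated, A460 read after 10 min, and data fitted to a quadratic binding equation.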

human MCM, CblA and ATR = molecular target: T2, human MCM, CblA and ATR (Homo sapiens, UniProt P22033); test: CblA-dependent cob; format: biochemical; settings: cob(II)alamin transfer MCM to ATR, anaerobic, 25 °C, 5 mM ADP or 0.5 mM M-CoA
T2 sequence (P22033 33-750): T1 sequence (P22033 33-750)
Summary of the method: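 Recombinant human MCM, CblA and ATR expressed in E. coli. Metabolite (ADP or M-CoA) was added to the MCM solution. A464 was followed for 20 min; transfer extent came from Δε464 5.6 cm⁻¹ mM⁻¹, and kobs from a single-exponential fit.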

human MCM•cob(II)alamin [2] = molecular target: T1, human MCM•cob(II)alamin; test: Stopped-flow spectroscopy of ADP/ATP binding to MCM•cob
Summary of the method: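 Anaerobic stopped-flow with diode-array detection was run at 25 °C. MCM•cob(II)alamin was preformed from 80 µM cob(II)alamin and 40 µM MCM dimer (stock) in Buffer A for 10 min, then rapidly mixed with 0.25–2.5 mM ADP or ATP. A460 traces were fitted to a single exponential for kobs. kon came from linear regression of kobs on metabolite concentration, and koff from titration Kd and kon.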

[3] = molecular target: T3, Mycobacterium tuberculosis MCM (Mycobacterium tuberculosis, UniProt P9WJK5); test: Kinetics of M. tuberculosis MCM•cob; format: biochemical; settings: in air
T3 sequence (P9WJK5 1-750): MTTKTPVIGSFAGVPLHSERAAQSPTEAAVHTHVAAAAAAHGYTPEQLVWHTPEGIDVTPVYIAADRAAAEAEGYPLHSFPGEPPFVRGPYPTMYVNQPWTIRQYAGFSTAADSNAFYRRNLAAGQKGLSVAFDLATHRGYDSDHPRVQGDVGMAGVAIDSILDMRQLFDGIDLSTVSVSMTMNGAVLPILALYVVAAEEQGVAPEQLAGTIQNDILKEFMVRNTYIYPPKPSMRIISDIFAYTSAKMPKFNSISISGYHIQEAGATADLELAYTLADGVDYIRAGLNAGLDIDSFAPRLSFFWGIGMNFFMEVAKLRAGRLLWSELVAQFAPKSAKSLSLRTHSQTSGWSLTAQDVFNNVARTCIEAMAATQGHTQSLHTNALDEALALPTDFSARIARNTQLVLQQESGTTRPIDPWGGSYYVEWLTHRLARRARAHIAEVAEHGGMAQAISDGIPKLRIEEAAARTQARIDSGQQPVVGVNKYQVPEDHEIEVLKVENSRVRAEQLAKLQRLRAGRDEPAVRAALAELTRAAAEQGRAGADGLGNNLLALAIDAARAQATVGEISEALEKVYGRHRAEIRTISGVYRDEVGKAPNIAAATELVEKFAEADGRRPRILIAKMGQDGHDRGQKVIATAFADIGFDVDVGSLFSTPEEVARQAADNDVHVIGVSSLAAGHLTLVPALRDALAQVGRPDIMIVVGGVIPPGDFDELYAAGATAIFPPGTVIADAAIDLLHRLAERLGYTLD
T3 sequence (P9WJK7 1-615 partner): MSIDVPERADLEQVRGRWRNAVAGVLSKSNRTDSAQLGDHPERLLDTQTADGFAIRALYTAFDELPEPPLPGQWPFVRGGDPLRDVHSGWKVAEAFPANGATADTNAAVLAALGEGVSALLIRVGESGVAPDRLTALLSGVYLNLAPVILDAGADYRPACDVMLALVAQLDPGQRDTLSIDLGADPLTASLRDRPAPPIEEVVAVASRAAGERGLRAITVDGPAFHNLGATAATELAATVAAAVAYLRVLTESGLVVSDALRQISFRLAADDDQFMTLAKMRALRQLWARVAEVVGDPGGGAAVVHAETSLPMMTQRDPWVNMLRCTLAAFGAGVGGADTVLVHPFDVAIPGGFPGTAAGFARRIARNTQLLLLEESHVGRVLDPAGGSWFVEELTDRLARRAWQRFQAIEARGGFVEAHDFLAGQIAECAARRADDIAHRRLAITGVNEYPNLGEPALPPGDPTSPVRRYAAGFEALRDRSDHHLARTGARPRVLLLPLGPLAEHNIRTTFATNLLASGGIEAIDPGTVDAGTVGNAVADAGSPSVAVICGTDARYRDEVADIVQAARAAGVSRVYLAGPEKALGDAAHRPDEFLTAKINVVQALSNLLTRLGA

human ATR = molecular target: T4, human ATR (Homo sapiens, UniProt Q96EY8); test: ATP-triggered release of AdoCbl from ATR into solution; format: biochemical; settings: ATR•AdoCbl without PPPi, confirmed after separation with a 10 kDa cutoff filter
T4 sequence (Q96EY8 33-250): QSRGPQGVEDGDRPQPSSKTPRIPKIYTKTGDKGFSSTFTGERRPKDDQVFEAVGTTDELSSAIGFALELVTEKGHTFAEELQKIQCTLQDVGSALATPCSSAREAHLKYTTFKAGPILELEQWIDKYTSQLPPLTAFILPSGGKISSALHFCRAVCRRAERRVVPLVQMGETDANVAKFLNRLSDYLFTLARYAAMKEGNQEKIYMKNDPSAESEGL

ATR = settings: PPPi on ATR ternary product complex; ref [14]; cited from earlier work
human MCM = molecular target: T5, human MCM (Homo sapiens, UniProt P22033); test: Kinetics of human MCM•cob; format: biochemical; settings: absence of ligands, in air, 25 °C
T5 sequence (P22033 33-750): T1 sequence (P22033 33-750)
Summary of the method: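 The MCM•cob(II)alamin sample (40 µM cob(II)alamin, 20 µM MCM dimer) was prepared in anaerobic Buffer A at pH 7.5. Oxidation was started by twofold dilution with aerobic buffer. H₂OCbl formation was followed as the rise in absorbance at 350 nm versus time, giving kobs.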

Structure (SMILES)	Kd (human MCM•cob(II)alamin [1])	Rate of transfer (kobs) (human MCM, CblA and ATR)	also measured
C[C@H]1O[C@@H](n2cnc3c(N)ncnc32)[C@H](O)[C@@H]1O [5′-dAdo, 5′-deoxyadenosine]	4.2 ± 2.1 µM	–	–
Nc1ncnc2c1ncn2[C@@H]1O[C@H](COP(=O)(O)OP(=O)(O)O)[C@@H](O)[C@H]1O [ADP, adenosine diphosphate]	44 ± 4.2 µM	0.24 ± 0.01 min⁻¹	fold higher kon of ADP versus ATP (human MCM•cob(II)alamin [2]; ADP vs ATP): ~ 100 fold; rate of ADP binding relative to oxidation of cob(II)alamin on MCM (human MCM•cob(II)alamin [2]; assuming a cellular ADP concentration of 6 mM): ~ 600 fold; Effect on oxidation of cob(II)alamin bound to M. tuberculosis MCM [3]: prevented
Nc1ncnc2c1ncn2[C@@H]1O[C@H](COP(=O)(O)OP(=O)(O)OP(=O)(O)O)[C@@H](O)[C@H]1O [ATP, adenosine triphosphate]	30 ± 5 µM	–	AdoCbl released from ATR into solution (human ATR): 40%
CC(C)(COP(=O)(O)OP(=O)(O)OC[C@H]1O[C@@H](n2cnc3c(N)ncnc32)[C@H](O)[C@@H]1OP(=O)(O)O)[C@@H](O)C(=O)NCCC(=O)NCCS [CoA, Coenzyme A]	118 ± 13 µM	0.92 ± 0.06 min⁻¹	–
O=P(O)(O)OP(=O)(O)OP(=O)(O)O [PPPi, sodium triphosphate pentabasic]	–	–	Kd (ATR): < 0.4 µM
C/C1=C2/[N-][C@H]([C@H](CC(N)=O)[C@@]2(C)CCC(=O)NC[C@@H](C)OP(=O)([O-])O[C@H]2[C@@H](O)[C@@H](n3cnc4cc(C)c(C)cc43)O[C@@H]2CO)[C@]2(C)N=C(/C(C)=C3N=C(/C=C4N=C1[C@@H](CCC(N)=O)C\4(C)C)[C@@H](CCC(N)=O)[C@]\3(C)CC(N)=O)[C@@H](CCC(N)=O)[C@]2(C)CC(N)=O.[Co+2] [cob(II)alamin]	–	–	kobs of oxidation of MCM-bound cob(II)alamin to H2OCbl (human MCM): 0.08 min⁻¹

From publication PMC10243129 (Proceedings of the National Academy of Sciences of the …, 2023)
